Laboratory results taken from ChEMBL document CHEMBL3414541, “Discovery of new thienopyrimidinone derivatives displaying antimalarial properties toward both erythrocytic and hepatic stages of Plasmodium” (Eur J Med Chem, 2015).
Activity calls are given as the source filed them. No cut-off for these calls is given here.

Assays:
Salmonella typhimurium [1] = assay: Mutagenicity in Salmonella typhimurium TA100 at 2.5 mM after 1 hr by Ames test in absence of S9 fraction; type: toxicity, organism-based; settings: salmonella enterica subsp. enterica serovar typhimurium, 2500 µM
Procedure, shortened: (§1)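 Tester strains were grown overnight in nutrient broth. 0.1 mL culture was incubated 1 h at 37 °C with shaking with compound (2.5–25 mM DMSO solutions), with or without 4% S9 mix. Top agar was added and the mix plated on Vogel-Bonner agar. Revertants were counted after 48 h at 37 °C in the dark. A twofold rise over spontaneous revertants counts as mutagenic.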

Salmonella typhimurium [2] = assay: Mutagenicity in Salmonella typhimurium TA97A at 2.5 mM after 1 hr by Ames test in absence of S9 fraction; type: toxicity, organism-based; settings: salmonella enterica subsp. enterica serovar typhimurium, 2500 µM; procedure, shortened: as §1
[3] = Selectivity index, ratio of CC50 for human HepG2 cells to IC50 for multi-drug resistant Plasmodium falciparum K1 infected in human erythrocytes
Plasmodium falciparum [4] = assay: Antiplasmodial activity against multi-drug resistant Plasmodium falciparum K1 infected in human erythrocytes assessed as parasite growth inhibition after 72 hrs by SYBR Green I dye-based fluorescence assay; type: functional, organism-based
[5] = (§2) Cytotoxicity against human HepG2 cells assessed as cell viability after 72 hrs by MTT assay; type: cell-based; settings: HepG2 cells
Procedure, shortened: (§3)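 Cells were kept in RPMI with 10% FBS. 5×10^3 cells/well were settled 24 h, then exposed to compound from DMSO (final <0.5%): CHO for 24 h, HepG2 for 72 h, in duplicate. Wells were checked for precipitate. MTT was added for 2 h at 37 °C, formazan dissolved in DMSO, and A570 read (630 nm reference). Viability is % of untreated cells; CC50 from non-linear regression, mean of three experiments.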

Plasmodium falciparum [6] = assay: Antiplasmodial activity against multi-drug resistant Plasmodium falciparum K1 infected in human erythrocytes assessed as depolarization of mitochondrial membrane at IC50 after 20 mins by flow cytometric analysis; type: functional, organism-based
HepG2 = assay: as §2; type: cell-based; settings: hepg2, 72 h; procedure, shortened: as §3
[7] = Genotoxicity in DNA (unknown origin) incubated for 24 hrs in dark condition by methyl green displacement assay
Procedure, shortened: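 DNA-methyl green (4 mg in 20 mL 0.05 M Tris-HCl pH 7.5 with 7.5 mmol/L MgSO4) was shaken 24 h at 37 °C. It was then added to compound from DMSO (final <0.5%). A630 was read, and read again after 24 h at room temperature in the dark. DC50 is the concentration displacing 50% of methyl green.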

[8] = Inhibition of Plasmodium falciparum DHFR after 48 hrs
Procedure, shortened: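 Recombinant S. cerevisiae whose own DHFR is replaced by the P. falciparum DHFR domain was used. 1×10^4 cells were grown in YEPD with compound from DMSO (final <0.5%) at 30 °C for 48 h, in duplicate. Growth was read as A660. IC50 (50% growth inhibition) came from non-linear regression.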

[9] = Cytotoxicity against human HepG2 cells expressing CD81 assessed as cell viability after 72 hrs by CellTiter-glo assay; type: cell-based
Plasmodium yoelii = assay: Antiplasmodial activity against liver stage of Plasmodium yoelii 17X NL sporozoites infected in human HepG2 cells expressing CD81 after 48 hrs by DAPI staining-based immunofluorescence analysis; type: functional, organism-based; settings: HepG2, 48 h
Procedure, shortened: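 HepG2/CD81 cells were grown in D-MEM with 10% FBS. 25×10^3 cells/well went on collagen-coated wells; after 24 h they received compound and 5000 P. yoelii sporozoites together, then were spun 900 × g for 10 min at 4 °C. Treatment was renewed at 3 h and 24 h. At 48 h cells were methanol-fixed, stained with anti-HSP70 immunofluorescence, and parasites counted by microscopy. IC50 is 50% fewer parasites than in 0.5% DMSO controls.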

Plasmodium falciparum [10] = assay: Antiplasmodial activity against multi-drug resistant Plasmodium falciparum K1 infected in human erythrocytes assessed as parasite growth inhibition after 72 hrs by SYBR Green I dye-based fluorescence assay in presence of ascorbic acid; type: functional, organism-based; settings: K1, 72 h
Procedure, shortened: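 Same SYBR Green I 72 h growth assay on the K1 strain (2% haematocrit, 1% parasitaemia, 37 °C, 6% CO2/14% O2/80% N2, DMSO <0.5%), with 800 µM ascorbic acid in the medium as radical trap. Duplicates; artesunate as positive control; IC50 derived.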

[11] = Selectivity index, ratio of CC50 for human HepG2 cells expressing CD81 to IC50 for liver stage of Plasmodium yoelii 17X NL sporozoites infected in human HepG2 cells expressing CD81; type: functional
[12] = Cytotoxicity against CHO cells assessed as cell viability after 24 hrs by MTT assay; type: cell-based, Cricetulus griseus; settings: chinese hamster; procedure, shortened: as §3
[13] = Plasmodium falciparum, K1, 72 h, read-out: IC50

| SMILES | IC50 (Plasmodium falciparum [4]; [13]) | CC50 at 72 h [5] | other results |
| --- | --- | --- | --- |
| CCN(CCCl)CCCNc1c2ccc(Cl)cc2nc2ccc(OC)cc12 | – | – | Activity (Salmonella typhimurium [1]): Toxic; Activity (Salmonella typhimurium [2]): Toxic |
| CC(C)Nc1nc2cc(-c3ccc(F)cc3)sc2c(=O)[nH]1 | 0.5 µM | > 25 µM | Ratio CC50/IC50 [3]: >66 |
| [N-]=[N+]=[N-].[Na+] [SODIUM AZIDE] | – | – | Activity (Salmonella typhimurium [1]): Toxic; Activity (Salmonella typhimurium [2]): Toxic |
| CCCCCNc1nc2cc(-c3ccc(C)cc3)sc2c(=O)[nH]1 | > 5 µM | 4.2 µM | – |
| Cc1ccc(-c2cc3nc(NC(C)(C)C)[nH]c(=O)c3s2)cc1 | – | – | Activity (Plasmodium falciparum [6]): inactive |
| CC(C)(C)Nc1nc2cc(-c3ccc(F)cc3)sc2c(=O)[nH]1 | > 5 µM | 5.1 µM | – |
| Cc1ccc(-c2cc3nc(NCc4ccccc4Cl)[nH]c(=O)c3s2)cc1 | > 5 µM | 32.6 µM | – |
| CCCCN(CCCC)c1nc2cc(-c3ccc(C)cc3)sc2c(=O)[nH]1 | – | – | IC50 (Plasmodium falciparum [4]): ND(Insoluble); CC50 (HepG2): ND(Insoluble) |
| CCCNc1nc2cc(-c3ccc(C)cc3)sc2c(=O)[nH]1 | > 5 µM | > 62.5 µM | – |
| COc1cccc2c1C(=O)c1c(O)c3c(c(O)c1C2=O)C[C@@](O)(C(C)=O)C[C@@H]3O[C@H]1C[C@H](N)[C@H](O)[C@H](C)O1 [DAUNORUBICIN] | – | – | DC50 [7]: 1 µM |
| CC1(C)N=C(N)N=C(N)N1c1ccc(Cl)cc1 [CYCLOGUANIL] | – | – | IC50 [8]: 5 µM |
| COc1ccc(-c2cc3nc(NC(C)C)[nH]c(=O)c3s2)cc1 | 0.5 µM | 27.1 µM | Ratio CC50/IC50 [3]: 136 |
| CC(C)(C)Nc1nc2ccsc2c(=O)[nH]1 | > 5 µM | 8.4 µM | – |
| CC(C)Nc1nc2ccsc2c(=O)[nH]1 | > 5 µM | 23.9 µM | – |
| C[C@@H]1CC[C@H]2[C@@H](C)C(=O)O[C@@H]3O[C@@]4(C)CC[C@@H]1[C@]32OO4 [ARTEMISININ] | – | – | CC50 at 72 h [9]: > 10 µM; IC50 (Plasmodium yoelii): > 10 µM |
| Cc1ccccc1-c1cc2nc(NC(C)(C)C)[nH]c(=O)c2s1 | 1.7 µM | 4 µM | Ratio CC50/IC50 [3]: 2 |
| CCC(CC)Nc1nc2cc(-c3ccc(C)cc3)sc2c(=O)[nH]1 | > 5 µM | 101 µM | – |
| Cc1ccc(-c2cc3nc(NC(C)c4ccccc4)[nH]c(=O)c3s2)cc1 (stereo not given) | > 5 µM | 9.2 µM | – |
| C[C@H]1[C@H](OC(=O)CCC(=O)O)O[C@@H]2O[C@@]3(C)CC[C@H]4[C@H](C)CC[C@@H]1[C@@]24OO3 [ARTESUNATE] | – | – | IC50 (Plasmodium falciparum [10]): 0.7 µM |
| CC(C)(C)Nc1nc2cc(-c3ccccc3)sc2c(=O)[nH]1 | 1 µM | 12.5 µM | Ratio CC50/IC50 [3]: 10 |
| CC(C)(C)Nc1nc2c(-c3ccc(F)cc3)csc2c(=O)[nH]1 | > 5 µM | 2.3 µM | – |
| CCCCCCC(C)Nc1nc2cc(-c3ccc(C)cc3)sc2c(=O)[nH]1 (stereo not given) | > 5 µM | 19.4 µM | – |
| CCCN(CCC)c1nc2cc(-c3ccc(C)cc3)sc2c(=O)[nH]1 | – | – | IC50 (Plasmodium falciparum [4]): ND(Insoluble); CC50 (HepG2): ND(Insoluble) |
| CCCCCCCNc1nc2cc(-c3ccc(C)cc3)sc2c(=O)[nH]1 | > 5 µM | 6.8 µM | – |
| CC(C)Nc1nc2c(-c3ccc(F)cc3)csc2c(=O)[nH]1 | > 5 µM | > 15.6 µM | – |
| CC(C)(C)Nc1nc2cc(-c3ccc(Cl)cc3)sc2c(=O)[nH]1 | – | – | Activity (Plasmodium falciparum [6]): inactive |

| SMILES | IC50 (Plasmodium falciparum [4]; [13]) | CC50 at 72 h [5] | other results |
| --- | --- | --- | --- |
| CC(C)Nc1nc2cc(-c3ccc(Cl)cc3)sc2c(=O)[nH]1 | 0.6 µM | > 15.6 µM | Ratio CC50/IC50 [3]: >26 |
| CCCCN(C)c1nc2cc(-c3ccc(C)cc3)sc2c(=O)[nH]1 | > 5 µM | 3 µM | – |
| CCCCCCNc1nc2cc(-c3ccc(C)cc3)sc2c(=O)[nH]1 | > 5 µM | 10.6 µM | – |
| Cc1ccc(-c2cc3nc(NC(C)C)[nH]c(=O)c3s2)cc1 | – | – | Activity (Plasmodium falciparum [6]): inactive |
| CCCCCN(CCCCC)c1nc2cc(-c3ccc(C)cc3)sc2c(=O)[nH]1 | – | – | IC50 (Plasmodium falciparum [4]): ND(Insoluble); CC50 (HepG2): ND(Insoluble) |
| O=C1C(O)=C([C@H]2CC[C@H](c3ccc(Cl)cc3)CC2)C(=O)c2ccccc21 [ATOVAQUONE] | – | > 15.6 µM | CC50 at 72 h [9]: 9.5 µM; IC50 (Plasmodium yoelii): 0.009 µM |
| CC(C)Nc1nc2cc(-c3ccc(Br)cc3)sc2c(=O)[nH]1 | 1.7 µM | 13.4 µM | Ratio CC50/IC50 [3]: 9 |
| CC(C)Nc1nc2c(-c3ccc(Cl)cc3)csc2c(=O)[nH]1 | > 5 µM | 7.1 µM | – |
| Cc1cccc(-c2cc3nc(NC(C)(C)C)[nH]c(=O)c3s2)c1 | 3.6 µM | 14.1 µM | Ratio CC50/IC50 [3]: 3 |
| C[C@H]1c2cccc(O)c2C(=O)C2=C(O)[C@]3(O)C(=O)C(C(N)=O)=C(O)[C@@H](N(C)C)[C@@H]3[C@@H](O)[C@@H]21.O [DOXYCYCLINE] | – | – | Ratio CC50/IC50 [3]: 4 |
| COc1ccc(-c2cc3nc(NC(C)(C)C)[nH]c(=O)c3s2)cc1 | > 5 µM | 32.3 µM | – |
| Cc1ccc(-c2cc3nc(NCC(C)C)[nH]c(=O)c3s2)cc1 | > 5 µM | 21.6 µM | – |
| Cc1ccc(-c2csc3c(=O)[nH]c(NC(C)C)nc23)cc1 | 2.7 µM | 8.8 µM | Ratio CC50/IC50 [3]: 3 |
| CCCCNc1nc2cc(-c3ccc(C)cc3)sc2c(=O)[nH]1 | > 5 µM | 6 µM | – |
| Cc1ccc(-c2csc3c(=O)[nH]c(NC(C)(C)C)nc23)cc1 | > 5 µM | 1.4 µM | – |
| CCc1nc(N)nc(N)c1-c1ccc(Cl)cc1 [PYRIMETHAMINE] | – | – | IC50 [8]: 2.8 µM |
| CC(C)Nc1nc2c(-c3ccc(Br)cc3)csc2c(=O)[nH]1 | > 5 µM | 6.5 µM | – |
| COc1cc(NC(C)CCCN)c2ncccc2c1 (stereo not given) [PRIMAQUINE] | – | – | CC50 at 72 h [9]: 6.1 µM; IC50 (Plasmodium yoelii): 1.16 µM; Ratio CC50/IC50 [11]: 5.3 |
| COc1ccc(-c2csc3c(=O)[nH]c(NC(C)C)nc23)cc1 | > 5 µM | 27.8 µM | – |
| CCN(CC)c1nc2cc(-c3ccc(C)cc3)sc2c(=O)[nH]1 | – | – | IC50 (Plasmodium falciparum [4]): ND(Insoluble); CC50 (HepG2): ND(Insoluble) |
| COc1cccc2c1C(=O)c1c(O)c3c(c(O)c1C2=O)C[C@@](O)(C(=O)CO)C[C@@H]3O[C@H]1C[C@H](N)[C@H](O)[C@H](C)O1 [DOXORUBICIN] | – | – | CC50 at 24 h [12]: 0.6 µM |
| Cc1ccc(-c2ccc3nc(NC(C)(C)C)[nH]c(=O)c3c2)cc1.Cl | > 5 µM | 0.49 µM | Ratio CC50/IC50 [3]: <10.2 |
| CC(C)(C)Nc1nc2cc(-c3ccc(Br)cc3)sc2c(=O)[nH]1 | > 5 µM | 1.4 µM | – |
| Cc1ccc(-c2ccc3c(=O)[nH]c(NC(C)(C)C)nc3c2)cc1 | > 5 µM | 0.98 µM | Ratio CC50/IC50 [3]: <5.1 |
| Cc1ccc(-c2cc3nc(N)[nH]c(=O)c3s2)cc1 | – | – | IC50 (Plasmodium falciparum [4]): ND(Insoluble); CC50 (HepG2): ND(Insoluble) |
